Measurements taken from the EternaBench riboswitch data.

Test system: MS2 coat protein
Test: apparent Kd, MS2 coat protein; higher = weaker binding; RNA-MaP array; FMN 200 µM where present
Method in brief: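 The apparent Kd comes from binding curves fitted cluster by cluster, filtered, and summarised as a median. Those curves followed SNAP-549-labelled MS2 coat protein from 0.7 or 1.5 nM, doubling to 3 µM, on Illumina sequencing-chip clusters where stalled E. coli RNA polymerase had transcribed the designs, without and then with constant ligand. The buffer was 100 mM Tris-HCl pH 7.5, 80 mM KCl, 4 mM MgCl2, BSA, DTT, yeast tRNA and Tween-20, and green signal was normalised to red-channel RNA signal and control-cluster median Fmax.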

[1] = designed as: OFF switch for flavin mononucleotide, no ligand
[2] = ligand present: flavin mononucleotide, designed as: OFF switch for flavin mononucleotide
[3] = designed as: ON switch for flavin mononucleotide, no ligand
[4] = ligand present: flavin mononucleotide, designed as: ON switch for flavin mononucleotide

| Sequence | apparent Kd [1] | apparent Kd [2] | apparent Kd [3] | apparent Kd [4] |
| --- | --- | --- | --- | --- |
| AAUUAUUGAUGAGGAUAUUGUGGUGAAACACCACAAGAAGGCAUUAUACACAUGAGGAUCACCCAUGUGAGCCUGAUGCAUAUA | 17.3 nM | 28.9 nM |  |  |
| GGGAGUGGAGGGAAUAACAUGAGGAUCACCCAUGUAUGGGAGAGAAGGCAGAUUGGAGGGCGAUCUGAGGAUAUUUAGACUCUU |  |  | 13.1 nM | 10.7 nM |
| AUGUGUCUUCGCGUCCUGCCCGGACAUGAGGAUCACCCAUGUAGAAGGCGGUGGCAAUGCUAGACCGAGGAUAUACAUGCAAAC | 17.8 nM | 51.3 nM |  |  |
| GACCUCACGGUCAGGAUAUCAGAACGUAAUGCGCAUGAGAAGGGACAUGAGGAUCACCCAUGUGGGCUCGUCGC | 13.5 nM | 17 nM |  |  |
| GCACUGGAUGUAGGAUAUCAGGACGAUAAGUCCUGAGAAGGACAUGAGGAUCACCCAUGUGAAAAUUACCAGUGCAAUAAUAUA | 14.4 nM | 39.9 nM |  |  |
| UCGUACAUUCGAGGAUAUCGGUGAUAAAUAAUACGAGAAGGCGAUUGUGGGCAUAACGCCUUAGACAUGAGGAUCACCCAUGUA |  |  | 75.6 nM | 51.5 nM |
| GACUGAUUGUAGAAGGUACUUGAAAAUAUUUAAUAACUCAUGUGACAUGAGGAUCACCCAUGUAGUAAGGAUAUACAUAUCACA |  |  | 198 nM | 91 nM |
| UUAAAUCAUGUAGGAUAUGCAUGGCGAAGCUACGCAGAAGGACAUGAGGAUCACCCAUGUUAUAGCUACCCAGUUAGGUGGCAA | 82.2 nM | 189 nM |  |  |
| UGGUCAUGAUCAGGAUAUUAACAUGGGCUACAUUAAGAAGGGAUAGUGAGAUGCGAACGGAACGACAUGAGGAUCACCCAUGUA |  |  | 44.6 nM | 35 nM |
| GUAUAUAGUGUGAGGAUAUGCUGGUCCUUGGAUCAGCAGAAGGCACAUGAGGAUCACCCAUGUAGUUUAUUAUG | 19.7 nM | 78 nM |  |  |
| UGCUGUGUCAGAGGAUAUACUCUAAUAAUCCAUUGCAAAUAGCGAUGGACAUGAGGAUCACCCAUGUAGAAGGCUGUCACAGCA | 73.6 nM | 140 nM |  |  |
| ACCGUAUGAACAUGAGGAUCACCCAUGUAAACGGAAACGAAUGAGGAUAUCGAUAGCAAAGCUAUCGAGAAGGCAUGGGACGGU |  |  | 64.5 nM | 26.8 nM |
| GUGGUCAGACAUGAGGAUCACCCAUGUGGAAUAAAUAAGGGAGAGGAUAUAUAAUAUAGGAUAUAAUAGAAGGCUCGGUUGGUG |  |  | 82.5 nM | 111 nM |
| AGUGUCAUCGAGAAGGCCUUAGGAACAUGAGGAUCACCCAUGUAACAUGGGAGGAUAUCGAUGAUACAGCUACGUUUCGUAGCA |  |  | 6.51 nM | 4.85 nM |
| GCGCGGAACCUAGGAUAUCCGGCAUGGACAGGUGGUAAGUCUCCCACAUGAGGAUCACCCAUGUAGGAGAAGGAGGAUCACGGG | 6.51 nM | 6.7 nM |  |  |
| AAUUUAAUACAUGAGGAUCACCCAUGUAAAUUAAUUAAGAUCAAGGAUAUCAGCUCGUUUAGAGCUGAGAAGGUGAUCACAUGU |  |  | 343 nM | 97 nM |
| GUAGCAUACCGAGGAUAUUCACCGGAAAACCGGACAUGAGGAUCACCCAUGUGGCGAAAGCCUUGGGAGAAGGCGGAAUGCUAC |  |  | 135 nM | 19.9 nM |
| ACGACGAAAGUCGAACGAUGAUCGAGAAGGACAUGAGGAUCACCCAUGUUCCCUGUAACAGGCAUGUAGGAUAUCGAUCAUCGA | 3.99 nM | 7.18 nM |  |  |
| CGGCCGGGUCGAGGAUAUAAGUCUAGGACAUGAGGAUCACCCAUGUAUGUCUUAGAAGGCGACCCGGCCAGCCUGUUACAGGCA |  |  | 31.7 nM | 7.21 nM |
| UUCGGCAGUGCAGGAUAUCUAGAGAAACACCUAAGAGAAGGGCAAACAUGAGGAUCACCCAUGUUUGGCGUGAGGUGAAGUUAG | 5.99 nM | 6.02 nM |  |  |
| GCUAUCGAUGUAGGAUAUGCUAGGGAAACCCUGGCAGAAGGACAUGAGGAUCACCCAUGUCAAUGAGUGAAGAGAAGAGAUGGC | 43.3 nM | 127 nM |  |  |

| Sequence | apparent Kd [1] | apparent Kd [2] | apparent Kd [3] | apparent Kd [4] |
| --- | --- | --- | --- | --- |
| AUGUUACAUGAGGAUCACCCAUGUGAGGAUAUGUGUAUCCCUAAAAAAGUGUGGGACCAUAGAAGGCAUUUGGA | 59.1 nM | 64.1 nM |  |  |
| CUUCAGUCAGGAUAUCUGCACGCUGGUGAGACCGGACGGAAGGAGAAGGGACAUGAGGAUCACCCAUGUAAAGC | 14 nM | 17.5 nM |  |  |
| UGGUGAAGUGUAGGAUAUGGAGAUGGGUUUUGGCCAGAAGGACAUGAGGAUCACCCAUGUGGUAGAGGGUUGGUGGUGGCUCGU | 31.6 nM | 24.3 nM |  |  |
| ACGCAUUGCCUUUGGUAGUGCGUAACAUGAGGAUCACCCAUGUAGGAUAUGGUAGGCUUUGCUUACCAGAAGGACAUUAUAAAC | 29.3 nM | 48.5 nM |  |  |
| AAUAACAGAGGAUAUACUGUUUUAUGUGUUUGUUGUUUUGAACAUGAGGAUCACCCAUGUAGAAGGCUGAGUAA | 29.1 nM | 25.9 nM |  |  |
| AUAUAACAUGAGGAUCACCCAUGUCACUAAAGUCGAGGAUAUGGGCAGGUUAUAUCCGAACCAGAAGGCGAAUUAU |  |  | 220 nM | 29.2 nM |
| GUAGCAUACCGAGGAUAUUCUAACCGGAAACGGACAUGAGGAUCACCCAUGUGGCGAAAGCCUUGGGAGAAGGCGGAAUGCUAC |  |  | 12.3 nM | 12.8 nM |
| CUGAGCUGAGGAUAUACAUGAGGAUCACCCAUGUUAAGCAGCUAGCGUAAAAGCAGAUGUAGAAGGCAGUUCGG | 18.9 nM | 20.3 nM |  |  |
| GCACUGGAUGUAGGAUAUCAGGACGAUAAGUCCUGAGAAGGACAUGAGGAUCACCCAUGUACACAAAACCAGUGCUAUAAUAUA | 13.7 nM | 18.8 nM |  |  |
| UGGUACUAUGGAGGAUAUGGGAAGAUACAUGAGGAUCACCCAUGUUUAAGAAUGCCGAGAGGCAACUAGAAGGCCCUAGUACCU |  |  | 349 nM | 32.7 nM |
| GAUUGUUUUUAGAAGGUGCCGGCGAGAGCCGCAACAUGAGGAUCACCCAUGUGUCGGUGACGACGCAAGGAUAUGGAGGUGGUU |  |  | 217 nM | 108 nM |
| GGGUACAUCGGAGGAUAUCAUGUAAAUACAUGAGGAUCACCCAUGUCGACGGAGACAUCGGAGAUUGAGAAGGCCGAUGUACCG |  |  | 42.2 nM | 367 nM |
| GCUAGUAUUGCAGGAUAUUGUAAUUUAUUAUUUCAAGAAGGGCAUUACAUGAGGAUCACCCAUGUCAUCCUAUGGUAUACUAGC | 10.6 nM | 22.8 nM |  |  |
| UAUACUAGAUAGGAUAUACUUUAUUUUUUUUUCGUAGAAGGAUCUACAUGAGGAUCACCCAUGUUAACAGCAGU | 74.1 nM | 53.9 nM |  |  |
| UAUUAACACGAAGGAUAUGCUUACAUGAGGAUCACCCAUGUAUGUAUAUUGAUCCAGAUUUUUGAGCAGAAGGUCGUGAGUAAA | 35.3 nM | 141 nM |  |  |
| AGGUUGGGAGGAUAUCCAAUAUAUGACAUGAGGAUCACCCAUGUUUCCACUCGUACCUCCGGAGAAGGCCCUUCCA | 21.7 nM | 23 nM |  |  |
| AAUUUAAUACAUGAGGAUCACCCAUGUAAUACUUGUAAGAUCAAGGAUAUCAGCUCGUUUAGAGCUGAGAAGGUGAUCACAUGU |  |  | 58.2 nM | 198 nM |
| UUAUUUAUACAAGGAUAUCAAUUAUAUACAAUUCCUACAUGAGGAUCACCCAUGUUUUAUUUUUUUGAGAAGGUGUAUUGUCUG |  |  | 30.1 nM | 32.8 nM |
| AGGUCAACCACAGGAUAUGGCUAGCAUAGCUAGCCAGAAGGGUGGUCGUAACCAUGUAAAUACAUGAGGAUCACCCAUGUAUCC |  |  | 235 nM | 66.5 nM |
| GCAGGCGACCAGAAGGGUGACAUGAGGAUCACCCAUGUAGAUGUGUUCCCGCUUGGGAACCGUCCACAGGAUAUGGUUGGUUAU |  |  | 51.1 nM | 53.8 nM |
